Among the data in ChEMBL document CHEMBL1122641, “Synthesis and pharmacological activity of some 9-substituted delta 8-tetrahydrocannabinol analogues” (1984) are Hypothermic effect and ED50 values, retold here.

SMILES strings stand for the structures.

What all share (assay type): functional
Assay [1] relates to Mus musculus. In words: Evaluation of hypothermia (after 1h) resulting from iv administration of compound at dose 10 mg/kg. Summed up:
(§1)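 Male ICR mice (22-30 g), housed in the laboratory 24 h before treatment; ambient 21-24 °C recorded. Rectal temperature was taken by thermistor probe (inserted 25 mm) just before iv injection of vehicle or drug (0.1 mL/10 g), then at 10-min intervals to 60 min. Value is the pre-injection minus 60-min temperature difference. At least six mice per dose.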

Assay [2] concerns Mus musculus. In words: Evaluation of spontaneous activity administered by iv route in mice. The procedure, abridged: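 Male ICR mice (22-30 g), housed 24 h before treatment. Given vehicle or drug iv (0.1 mL/10 g), then immediately placed singly in photocell activity chambers; beam interruptions counted for 10 min. Counts expressed as percent of vehicle control. ED50 (mg/kg) with 95% confidence limits by Litchfield-Wilcoxon method. At least six mice per dose.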

In assay [3] the test system is Mus musculus. In words: Evaluation of hypothermia (after 1h) resulting from iv administration of compound at dose 30 mg/kg. The procedure, abridged: as §1
Assay [4] concerns Mus musculus. In words: Evaluation of hypothermia (after 1h) resulting from iv administration of compound at dose 60 mg/kg. Summed up: as §1
In assay [5] the test system is Mus musculus. In words: Evaluation of hypothermia (after 1h) resulting from iv administration of compound at dose 20 mg/kg. The procedure, abridged:
as §1

The subject of assay [6] is Mus musculus. In words: Evaluation of hypothermia (after 1h) resulting from iv administration of compound at dose 100 mg/kg. Summed up: as §1
Assay [7] relates to Mus musculus. Put plainly: Evaluation of hypothermia (after 1h) resulting from iv administration of compound at dose 40 mg/kg. The procedure, abridged: as §1
Assay [8] deals with Mus musculus. In words: Evaluation of hypothermia (after 1h) resulting from iv administration of compound at dose 5 mg/kg. The procedure, abridged:
as §1

As to `CCCCCc1cc(O)c2c(c1)OC(C)(C)[C@@H]1CC=C(C(O)CC)CC21` (stereo partly drawn), the Hypothermic effect was 0.4 with Mus musculus [1], -0.2 with Mus musculus [3] and 1.3 with Mus musculus [4]. The compound further returned an ED50 with Mus musculus [2] of 39 mg/kg.

`CCCCCc1cc(O)c2c(c1)OC(C)(C)[C@@H]1CC=C(C(C)C)CC21` (stereo partly drawn) yielded an ED50 with Mus musculus [2] of 26 mg/kg. For the same compound, the Hypothermic effect in the assay with Mus musculus [3] is 0.8; in the assay with Mus musculus [4] it was 1.3; in the assay on Mus musculus [5] it was 1.2.

`CCCCCc1cc(O)c2c(c1)OC(C)(C)[C@@H]1CC=C(c3ccccc3)CC21` (stereo partly drawn) yielded an ED50 in the assay with Mus musculus [2] of 67 mg/kg. The Hypothermic effect in the assay on Mus musculus [6] came to 2.2; with Mus musculus [3], 1.6; in the assay with Mus musculus [4] it was 0.3.

In the case of `CCCCCc1cc(O)c2c(c1)OC(C)(C)[C@@H]1CC=C(CCCC)CC21` (stereo partly drawn), the values for the Hypothermic effect with Mus musculus [1], in the assay with Mus musculus [3] and with Mus musculus [4] were 0.3, 4.3 and 5, respectively. Besides, it took a dose of 32 mg/kg to reach the 50% effect level in the assay on Mus musculus [2] (ED50).

Turning to `CCCCCc1cc(O)c2c(c1)OC(C)(C)[C@@H]1CC=C(C(C)O)CC21` (stereo partly drawn), the Hypothermic effect is reported as 1.3 with Mus musculus [7], 0.8 with Mus musculus [3] and 0 in the assay with Mus musculus [5]. The same compound returned an ED50 in the assay on Mus musculus [2] of 27 mg/kg.

On to `CCCCCc1cc(O)c2c(c1)OC(C)(C)[C@@H]1CC=C(C)CC21` (stereo partly drawn), for which the results for the Hypothermic effect in the assay on Mus musculus [1], in the assay on Mus musculus [8] and in the assay on Mus musculus [5] were 1, 0.9 and 3.4, respectively. This compound displayed an ED50 in the assay with Mus musculus [2] of 7.1 mg/kg.

For the compound `CCCCCc1cc(O)c2c(c1)OC(C)(C)[C@@H]1CC=C(Cc3ccccc3)CC21` (stereo partly drawn), the Hypothermic effect worked out at 1.3 with Mus musculus [1], 1.1 with Mus musculus [3], 1.5 with Mus musculus [4] and 0.9 in the assay with Mus musculus [5]. It took a dose of 32 mg/kg to reach the 50% effect level with Mus musculus [2] (ED50).

Turning to `CCCCCc1cc(O)c2c(c1)OC(C)(C)[C@@H]1CC=C(CCc3ccccc3)CC21` (stereo partly drawn), the results for the Hypothermic effect with Mus musculus [7], with Mus musculus [3] and in the assay with Mus musculus [4] were 0.3, 0.3 and 0.9, respectively. The compound further returned an ED50 in the assay with Mus musculus [2] of 43 mg/kg.

The ED50 is the dose that gives a 50% effect, or the effect in half of the subjects.
